Test results taken from ChEMBL document CHEMBL4340510, “Design, synthesis, and biological evaluation of truncated deguelin derivatives as Hsp90 inhibitors” (Eur J Med Chem, 2019).

How the values were obtained:
NCI-H1299 [1] = assay: Antiproliferative activity against human NCI-H1299 cells assessed as inhibition of cell growth at 0.1 uM after 72 hrs by MTT assay relative to control; format: functional; details: NCI-H1299, 72 h, read-out: GI
How it was run: (§1)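 Cells in RPMI 1640 are seeded at 4,000 cells/well and held 24 h at 37 °C, 5% CO2. Medium is replaced with compound-containing medium (DMSO ≤0.25%) for 72 h at 37 °C. MTT read-out by absorbance at 570 nm. Quadruplicate wells, repeated three times; values are means of three independent experiments.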

NCI-H1299 [2] = assay: Antiproliferative activity against human NCI-H1299 cells assessed as inhibition of cell growth at 1 uM after 72 hrs by MTT assay relative to control; format: functional; details: NCI-H1299, 72 h, read-out: GI; how it was run: as §1
NCI-H1299 [3] = assay: Antiproliferative activity against human NCI-H1299 cells assessed as inhibition of cell growth at 10 uM after 72 hrs by MTT assay relative to control; format: functional; details: NCI-H1299, 72 h, read-out: GI; how it was run: as §1
NCI-H1299 [4] = assay: Antiproliferative activity against human NCI-H1299 cells after 72 hrs by MTT assay; format: functional, cell-based; details: NCI-H1299, 72 h; how it was run: as §1
MCF7 = assay: Antiproliferative activity against human MCF7 cells after 72 hrs by MTT assay; format: functional, cell-based; details: MCF7, 72 h; how it was run: as §1
A549 = assay: Antiproliferative activity against human A549 cells after 72 hrs by MTT assay; format: functional, cell-based; details: A549, 72 h; how it was run: as §1
[5] = biological target: Heat shock protein HSP 90-alpha (Homo sapiens, UniProt P07900); assay: Inhibition of FITC-geldanamycin binding to recombinant human full-length C-terminal His-tagged HSP90alpha […] (1 to 732 residues) expressed in Escherichia coli after 1 hr by fluorescence polarization assay

Structure (SMILES)	inhibition of growth at 0.1 µM (NCI-H1299 [1]) [%]	inhibition of growth at 1 µM (NCI-H1299 [2]) [%]	inhibition of growth at 10 µM (NCI-H1299 [3]) [%]	IC50 (NCI-H1299 [4]) [µM]	IC50 (MCF7) [µM]	IC50 (A549) [µM]	IC50 [5] [µM]
COc1ccc(C(Cc2ccccc2)C(=O)c2ccc3c(c2OCc2ccccc2)C=CC(C)(C)O3)cc1OC (stereo not drawn)	2.1	2.5	9.9	–	–	–	–
COc1ccc(CC(=O)c2ccc3c(c2O)C=CC(C)(C)O3)cc1	6.1	7.1	16.1	–	–	–	–
COc1cc(CC(=O)c2ccc3c(c2OC)C=CC(C)(C)O3)cc(OC)c1OC	9.6	27.4	58.3	7.2	5.08	6.15	0.63
COc1cc(/C=C/C(=O)c2ccc3c(c2O)C=CC(C)(C)O3)cc(OC)c1OC	3.8	8.7	12.3	–	–	–	–
COc1cc2c(cc1OC)[C@@H]1C(=O)c3ccc4c(c3O[C@@H]1CO2)C=CC(C)(C)O4 [DEGUELIN]	9.9	28.5	65.3	5.67	8.17	6.05	1.63
COc1ccc(CC(O)c2ccc3c(c2OC)C=CC(C)(C)O3)cc1OC (stereo not drawn)	6.5	10.8	19.8	–	–	–	–
COc1cc(CC(=O)c2ccc3c(c2O)C=CC(C)(C)O3)cc(OC)c1OC	9.7	19.7	49	12	11.2	13.1	0.43
COc1ccc(OC)c(CC(=O)c2ccc3c(c2OC)C=CC(C)(C)O3)c1	4.7	10.4	38.2	–	–	–	–
COc1c(C(=O)C(C)c2ccccc2)ccc2c1C=CC(C)(C)O2 (stereo not drawn)	4.5	6.5	15.5	–	–	–	–
COc1ccc(C(C)C(=O)c2ccc3c(c2OC)C=CC(C)(C)O3)cc1 (stereo not drawn)	7.1	10.8	13.3	–	–	–	–
COc1ccc(CC(=O)c2ccc3c(c2OC(C)=O)C=CC(C)(C)O3)cc1OC	4.1	6.2	19.5	–	–	–	–
COc1ccc(/C=C/c2ccc3c(c2OC)C=CC(C)(C)O3)cc1OC	5.2	8.6	14.4	–	–	–	–
COc1cc(CC(=O)c2ccc3c(c2OC)CCC(C)(C)O3)cc(OC)c1OC	11	30.6	67.5	5.72	5.22	5.33	0.28
COc1c(C(=O)Cc2ccc3c(c2)OCCO3)ccc2c1C=CC(C)(C)O2	3.5	6.5	28.1	–	–	–	–
COc1ccc(CC(=O)c2ccc3c(c2OC)C=CC(C)(C)O3)cc1OC	5.1	10.7	47.3	11.8	6.88	6	0.09
CC1(C)C=Cc2c(ccc(C(=O)Cc3ccc(Cl)c(Cl)c3)c2O)O1	8.3	9.1	11.5	–	–	–	–
COc1cc(CC(=O)c2ccc3c(c2OC)C=CC(C)(C)O3)cc(OC)c1	7.1	10.2	40.1	–	–	–	–
COc1ccc(CC(=O)c2ccc3c(c2OC)C=CC(C)(C)O3)cc1	3.6	7.3	10.6	–	–	–	–
COc1ccc(CC(=O)c2ccc3c(c2O)C=CC(C)(C)O3)cc1OC	4.8	8.2	45.3	–	–	–	–
CC(C)c1cc(C(=O)N2Cc3ccc(CN4CCN(C)CC4)cc3C2)c(O)cc1O [ONALESPIB]	94.8	96.8	95.7	0.37	0.29	0.44	0.02
COc1ccc(CC(=O)c2ccc3c(c2OC)CCC(C)(C)O3)cc1OC	7.2	12.4	49.3	12.6	7.86	7.2	0.15
CC1(C)C=Cc2c(ccc(C(=O)Cc3ccccc3)c2O)O1	3.9	7.8	15.1	–	–	–	–
COc1ccc(CCC(=O)c2ccc3c(c2O)C=CC(C)(C)O3)cc1OC	3.6	8.5	30.1	–	–	–	–
COc1c(C(=O)Cc2ccccc2)ccc2c1C=CC(C)(C)O2	5.6	9.3	11.3	–	–	–	–
COc1ccc(/C=C/C(=O)c2ccc3c(c2O)C=CC(C)(C)O3)cc1OC	5.3	6.4	10.7	–	–	–	–
